Three molecules from ChEMBL document CHEMBL1145035, “Design of selective peptidomimetic agonists for the human orphan receptor BRS-3” (J Med Chem, 2003) can be followed below.

For experiment [1], the target named is T1, Neuromedin-B receptor (Homo sapiens, UniProt P28336). Briefly: (§1) Effective concentration required against nueromedin B receptor (NMB-R) in CHO cells by using FLIPR assay. Type of experiment: functional, cell-based. A digest of the protocol: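 Intracellular Ca2+ mobilization was read by FLIPR in CHO cells transfected with the human receptor. NMB was the reference for NMB-R and GRP for GRP-R. EC50 values (±SEM) come from independent concentration–response curves, 4 to 30 per compound depending on the series.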
T1 sequence (P28336 whole entry): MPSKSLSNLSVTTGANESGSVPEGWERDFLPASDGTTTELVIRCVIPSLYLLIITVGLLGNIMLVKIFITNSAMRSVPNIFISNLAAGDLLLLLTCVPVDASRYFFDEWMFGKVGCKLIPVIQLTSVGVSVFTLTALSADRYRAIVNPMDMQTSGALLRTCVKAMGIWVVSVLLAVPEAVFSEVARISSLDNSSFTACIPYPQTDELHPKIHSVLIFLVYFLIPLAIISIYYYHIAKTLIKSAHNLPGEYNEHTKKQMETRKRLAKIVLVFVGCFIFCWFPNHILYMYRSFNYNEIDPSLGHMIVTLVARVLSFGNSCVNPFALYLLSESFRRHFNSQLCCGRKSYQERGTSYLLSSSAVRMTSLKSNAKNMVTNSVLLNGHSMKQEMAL

The nature of experiment [2]: Emax.
The target of experiment [3] is T2, Bombesin receptor subtype-3 (Homo sapiens, UniProt P32247).
T2 sequence (P32247 whole entry): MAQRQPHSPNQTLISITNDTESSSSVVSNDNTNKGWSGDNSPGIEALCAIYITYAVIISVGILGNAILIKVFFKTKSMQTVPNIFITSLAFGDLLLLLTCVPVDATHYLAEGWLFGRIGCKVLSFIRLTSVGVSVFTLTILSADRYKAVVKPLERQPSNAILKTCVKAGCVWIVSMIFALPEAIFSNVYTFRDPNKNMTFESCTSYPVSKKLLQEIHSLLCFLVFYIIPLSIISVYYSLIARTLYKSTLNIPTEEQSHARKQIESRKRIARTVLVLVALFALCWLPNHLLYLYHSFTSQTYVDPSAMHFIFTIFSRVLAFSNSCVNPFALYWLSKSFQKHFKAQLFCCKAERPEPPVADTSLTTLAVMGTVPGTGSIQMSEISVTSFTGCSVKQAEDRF
Briefly: Effective concentration required against human bombesin receptor 3 (BRS-3) in CHO cells by using FLIPR assay. The experiment is classed as functional, cell-based.

Experiment [4] deals with Gastrin-releasing peptide receptor (Homo sapiens, UniProt P30550). Briefly: Effective concentration required against gastrin releasing peptide receptor (GRP-R) in CHO cells by using FLIPR assay. The experiment is classed as functional, cell-based.
Chain of Gastrin-releasing peptide receptor (P30550 whole entry): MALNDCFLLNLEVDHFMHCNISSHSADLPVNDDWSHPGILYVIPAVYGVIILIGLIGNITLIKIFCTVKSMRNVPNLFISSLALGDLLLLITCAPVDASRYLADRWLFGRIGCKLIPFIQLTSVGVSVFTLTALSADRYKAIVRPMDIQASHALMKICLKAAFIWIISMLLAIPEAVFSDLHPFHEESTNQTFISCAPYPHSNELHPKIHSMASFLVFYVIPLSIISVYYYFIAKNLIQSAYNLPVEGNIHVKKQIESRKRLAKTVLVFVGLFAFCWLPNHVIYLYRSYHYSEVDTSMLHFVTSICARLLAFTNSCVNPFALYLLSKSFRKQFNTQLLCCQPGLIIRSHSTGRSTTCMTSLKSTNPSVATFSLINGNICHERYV
Experiment [5] deals with T1, Neuromedin-B receptor. Described as §1. Type of experiment: functional, cell-based. This is another data set of the same source.

Square brackets hold non-standard residues; d marks the D form. Peptide text beside a SMILES is read from it. * marks the point of attachment. NHPhenethyl = c1ccc(CCN*)cc1; Nle = CCCC[C@H](N)C(=O)O; PhAc = O=C(Cc1ccccc1)*; βAla = NCCC(=O)O

In the case of `NC(=O)CC[C@H](NC(=O)Cc1ccc(Cl)cc1)C(=O)N[C@@H](Cc1c[nH]c2ccccc12)C(=O)NCCc1ccccc1`, the 50% effective concentration (EC50) on Neuromedin-B receptor [1] was found to be 18.5 µM; in experiment [3], 1.4 µM; in experiment [4], 12.2 µM. In experiment [2], this molecule yielded an Emax of 62.

For `CCCC[C@H](NC(=O)[C@H](Cc1ccccc1)NC(=O)[C@H](Cc1cnc[nH]1)NC(=O)CCNC(=O)[C@@H](NC(=O)[C@H](C)NC(=O)[C@H](Cc1c[nH]c2ccccc12)NC(=O)[C@H](CCC(N)=O)NC(=O)[C@H](N)Cc1ccc(O)cc1)C(C)C)C(N)=O` (H-[dY]QWAV[βAla]HF[Nle]-NH2), the EC50 in experiment [3] worked out at 0.151 µM; at Neuromedin-B receptor [5], 0.31 µM.

On to `NC(=O)CC[C@H](NC(=O)Cc1ccccc1)C(=O)N[C@@H](Cc1c[nH]c2ccccc12)C(=O)NCCc1ccccc1` (PhAc-Gln-Trp-NHPhenethyl), for which the EC50 at Neuromedin-B receptor [1] is 15 µM; in experiment [3], 1.2 µM; in experiment [4], 19.1 µM. This molecule displayed an Emax in experiment [2] of 38.
